Test results taken from ChEMBL document CHEMBL4513216, “Probing the Open Global Health Chemical Diversity Library for Multistage-Active Starting Points for Next-Generation Antimalarials” (ACS Infect Dis, 2020).

Assay: Toxicity liver stage against HepG2, at 10uM
Type: cell-based
Parameters: test concentration 10 uM, cell line HepG2-A16-CD81EGFP
Details: human, HepG2-A16-CD81EGFP cells; read-out: INHIBITION
Method in brief: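 Uninfected HepG2-A16-CD81EGFP cells, 3 × 10^3 per well, 1536-well, plated on prespotted compound at 10 μM final, parasite-free screening media added to match infected plates; puromycin 10 μM positive, DMSO 0.5% negative; run in parallel with 48 h PbLuc assay at 37 °C, 5% CO2; viability by CellTiter-Glo luminescence, normalized to controls.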

| SMILES | cytotoxicity at 10 µM |
| --- | --- |
| Cn1cc(C(=O)Nc2ccc3c(c2)N(C(=O)c2ccco2)CC3)nn1 | 0.529% |
| O=C(C1CCCCC1)N1CCO[C@@H]2CNC[C@@H]21 | 8.82% |
| O=C(c1cc(-c2ccn(CC3CC3)n2)n2ccccc12)N1CCCO1 | 5.07% |
| CCCn1nc(C)c(-c2cncn2CC2(N(C)C)CCC(C)CC2)c1C (centres undefined) | 9.35% |
| Cc1nc(N)ncc1C(=O)N1CCCC1(C)C(=O)N(C)C (centres undefined) | 10.2% |
| CC(=O)Nc1nc(SCc2ccc3c(c2)OCO3)ns1 | -8.98% |
| Cc1ncncc1C(=O)N1CCOC(C(=O)NC2CCCC2)C1 (centres undefined) | -4.23% |
| Cc1cc(C)nc(C2CCCN2C(=O)c2coc(C)n2)n1 (centres undefined) | 6.93% |
| Nc1nccc(C2CCN(CC3CC3)C2)n1 (centres undefined) | 8.54% |
| COCCC(=O)N1CCC(NC(=O)c2cscc2C)CC1 | -14.2% |
| CN(C)c1cc2c(nn1)CCN(C(=O)C1COc3ccccc3C1)C2 (centres undefined) | 14.3% |
| CC1CCCCN1Cc1nc(Cc2ccccc2)no1 (centres undefined) | 4.61% |
| Cc1oc(-c2ccsc2)nc1CC(=O)NCC(C)(C)CN(C)C | -5.81% |
| COCc1csc(NC(=O)NCc2ccsc2)n1 | 4.53% |
| CCN(C(=O)CN1CCCC1c1cccs1)c1ccccc1C (centres undefined) | 3.7% |
| CN(C)C(=O)CNC(CC(F)(F)F)c1ccc(Cl)cc1 (centres undefined) | -3.53% |
| CC(NC(=O)Cn1cccn1)c1cccnc1 (centres undefined) | 15.9% |
| Cc1nn(C)c(C)c1C(C)NC(=O)c1cc(CN2CCC(O)CC2)on1 (centres undefined) | 0.894% |
| Cc1cccc2c1nc(CCO)n2-c1ccc(C(=O)N2CCCC2)o1 | 7.39% |
| CCNc1ncc(C(=O)NCCNc2ccncc2C)cn1 | -6.83% |
| CN1CCCN(C[C@@H]2CN(c3nc(C(N)=O)cs3)C[C@@H]2CO)CC1 | 2.67% |
| CCn1cnnc1Cc1nc2c([nH]1)CC(c1ccc(Cl)cc1)CNC2=O (centres undefined) | -48.9% |

| SMILES | cytotoxicity at 10 µM |
| --- | --- |
| CN(C)CC1(O)CCN(Cc2cnc3c(-c4ccccc4)cnn3c2)C1 (centres undefined) | -6.16% |
| CN(C)CCCn1ccnc1C1CCN(c2cccc(C(=O)O)n2)CC1 | 6.87% |
| CCCc1cc(C(=O)N[C@H](C)[C@@H](O)c2ccc(O)cc2)n(C)n1 | 1.48% |
| Cc1nsc(NC(=O)N2CCN(Cc3ccccc3F)C(=O)C2)n1 | -4.25% |
| CNc1ncccc1C(=O)N1CCCC2(CCN(C)CC2)CC1 | -9.17% |
| O=C(NCc1cccnc1-n1cncn1)C1CC2(CCNCC2)CN1 (centres undefined) | 2.08% |
| COCCc1noc(CNC2CCCC(C)(C)C2)n1 (centres undefined) | -0.475% |
| CCN(CC)c1ccc(-c2nc(-c3cccc(OC)c3OC)no2)cn1 | 20% |
| CCCc1nc(C)cc(N2CCC3(CCC(=O)N(CCOC)C3)CC2)n1 | 9.51% |
| Cc1ccc2oc(C(=O)N3CCCC(n4ccnc4C)C3)cc2n1 (centres undefined) | -3.37% |
| CCc1nc(CN(C)C2CCN(CCNS(=O)(=O)CC)C2)no1 (centres undefined) | -2.14% |
| c1ccc(-c2nc(CN3CCCC(Cn4cncn4)C3)co2)cc1 (centres undefined) | 3.18% |
| Cc1nc(C)n(C2CCCN(C(=O)c3cc4ccccc4n3C)C2)n1 (centres undefined) | -4.5% |
| CN(C)C(=O)CO[C@@H]1CC[C@H]2[C@H]1OCCN2c1ncccn1 | -6.96% |
| CC(C)N1[C@H](Cn2cncn2)C[C@@H]2CN(c3ncccn3)CC[C@@H]21 | 3.17% |
| CC(C)n1nc(CN(C)C)c2c1CN(CC1CC1)CC2 | -3.15% |
| O=C(NC1CCC1)[C@H]1CCS(=O)(=O)[C@@H]2CN(CCc3ccccc3)C[C@H]12 | -3.06% |
| CC(=O)N1CCOCC2(CCN(Cc3ccc(C)s3)CC2)C1 | -5.39% |
| Cc1nc(N2CCCC2)nc2c1CCN(C(=O)CN(C)C)CC2 | -5.73% |
| CC(C)N(C)Cc1nnc2n1CCN(CC1CC1)CC2 | 0.319% |
| CN(C)C(=O)N[C@@H]1CN(C2CCOCC2)[C@@H]2CCCO[C@@H]21 | -4.08% |
| O=C(N[C@@H]1CN(c2ncccn2)C[C@@H]2CCCO[C@@H]21)c1cnccn1 | 0.199% |
